SUMO1 PPI mod – modulators of human SUMO1-mediated protein-protein interactions. AID 602429. P63165. SUMO1 binding to a labelled peptide, TR-FRET, 1 h. inhibition, % at 20 µM. 0.33% of 360,000 active; in the data active = inhibition above about 37%
STEP block – STEP (human) phosphatase inhibition; P54829; recombinant STEP, OMFP fluorogenic substrate, fluorescence; inhibition, % at 20 µM; 0.25% of 360,000 active;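 active = inhibition at 20 µM, scaled per plate between control wells, above about 37%, limit read from the data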;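 note: 0% = DMSO with enzyme and substrate and 100% = substrate only without enzyme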
Target sequence (P54829 whole entry, looked up): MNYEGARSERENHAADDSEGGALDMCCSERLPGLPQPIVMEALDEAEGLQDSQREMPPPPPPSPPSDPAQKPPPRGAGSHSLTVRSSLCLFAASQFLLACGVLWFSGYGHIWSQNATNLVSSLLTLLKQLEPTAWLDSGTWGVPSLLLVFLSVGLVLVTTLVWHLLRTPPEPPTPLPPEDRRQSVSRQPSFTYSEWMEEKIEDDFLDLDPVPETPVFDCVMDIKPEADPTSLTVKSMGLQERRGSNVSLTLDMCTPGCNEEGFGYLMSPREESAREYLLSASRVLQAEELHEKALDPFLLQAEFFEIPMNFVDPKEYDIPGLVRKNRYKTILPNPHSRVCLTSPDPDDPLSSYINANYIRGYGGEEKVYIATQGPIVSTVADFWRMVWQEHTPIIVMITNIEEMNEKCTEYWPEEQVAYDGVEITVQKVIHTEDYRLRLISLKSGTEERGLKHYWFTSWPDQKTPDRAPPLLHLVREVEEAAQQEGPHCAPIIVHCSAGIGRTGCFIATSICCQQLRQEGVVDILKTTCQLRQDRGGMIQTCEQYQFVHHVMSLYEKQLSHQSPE
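material = STEP tyrosine phosphatase | reagent = fluorogenic phosphatase substrate OMFP at 25 µM final | doses = single compound dose of 20 µM, 1% DMSO final | schedule = 20 min reaction, room temperature, in the dark | measured by = fluorescence, 480/540 nm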
Pemphigus Ab inh – inhibitors of pemphigus antibody binding to human desmoglein-3 | binding (percent of control), % at 10 µM | 0.48% of 310,000 active | P32926 | DSG3-coupled beads, scFv-anti-DSG3-GFP binding, flow cytometry; hits give low values;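 active = binding more than 3 SD below its plate's average and above zero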;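 note: hits lower antibody fragment binding to DSG3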
LMPTP block – blocks human LMPTP phosphatase; P24666; recombinant LMPTP-A, OMFP fluorogenic substrate, fluorescence intensity; inhibition, % at 20 µM; 0.22% of 360,000 active; AID 651560;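 active = compounds that cut the enzyme signal by at least half of the control window in the single-dose screen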;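 note: plate controls were DMSO wells with enzyme plus substrate for no effect and substrate without enzyme for full effect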
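Material: LMPTP-A; amount: 0.625 nM enzyme; doses: single 20 µM dose; times: reaction 50 min, room temperature, dark; technique: fluorescence intensity of OMFP turnover product; benchmarks: no-enzyme and uninhibited controls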
Scp1 inh – blocks human Scp-1 phosphatase activity | Q9GZU7 | Recombinant Scp1, phosphopeptide, malachite green phosphate absorbance | inhibition, % at 20 µM | 0.88% of 340,000 active | AID 493091;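 active = inhibition above about 50% at 20 µM, limit read from the data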;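 note: plate controls were DMSO wells with enzyme for no effect and wells lacking enzyme for full effect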
Target sequence (Q9GZU7 76-261 limits assumed): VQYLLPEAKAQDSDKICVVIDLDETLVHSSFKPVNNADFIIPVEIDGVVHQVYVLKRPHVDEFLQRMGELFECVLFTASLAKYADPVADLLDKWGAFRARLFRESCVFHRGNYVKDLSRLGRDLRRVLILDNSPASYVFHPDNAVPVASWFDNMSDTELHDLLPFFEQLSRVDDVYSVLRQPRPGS
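Times: enzyme reaction 45 min at room temperature, colour 5 min, stabilisation 30 min. Material: SCP-1 catalytic fragment, aa 76-261. Medium: Acidic Tris acetate buffer with magnesium and detergent. Signal: colorimetric free-phosphate detection, absorbance 630 nm. Read-out basis: % inhibition of SCP-1 phosphate liberation. Reagent: Phosphorylated 17-residue peptide substrate.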
An asterisk follows results filed as active; . = not tested or not shown. Only some compounds are listed: those with a hit (about 1.7% of all), similar ones and a draw of the others.

SMILES | SUMO1 PPI mod | STEP block | Pemphigus Ab inh | LMPTP block | Scp1 inh
CC(=O)Oc1ccc(/C(C)=N\N2CCN(Cc3ccc(Cl)cc3)CC2)cc1 | 3.3 | -2.8 | 120.9 | -0.3 | -1.2
COc1ccc(CC(=O)Nc2cccc(-c3csc(C)n3)c2)cc1 | -4.4 | -1.2 | -20.2* | 0.4 | -0.3
Cc1c(NC(=O)c2cc(-c3ccc(F)cc3)nc3ccccc23)c(=O)n(-c2ccccc2)n1C | -12.6 | 2.8 | 66.8* | -0.6 | -9.5
O=C1c2ccccc2C(=O)c2c(O)c(O)cc(O)c21 | 35.8 | 24.2 | 89.8 | 66.0* | 76.5*
CCOC(=O)c1sc(N/N=C/c2cc(Br)c(O)c(OC)c2)nc1C | 39.5 | 83.7* | 105.9 | -0.2 | 2.3
CC(C)[C@H](CO)Nc1nc(Nc2ccc(Cl)c(C(=O)O)c2)c2ncn(C(C)C)c2n1 | 69.0* | -2.0 | 101.8 | 0.6 | 4.0
CC1=NN2C(=N)/C(=C\c3cc(C)n(-c4ccccc4)c3C)C(=O)N=C2S1 | -5.7 | -3.9 | 101.7 | -1.7 | -6.0
Cc1c(C(=O)Nc2nc(-c3ccccn3)cs2)oc2ccccc12 | 7.2 | 77.1* | 104.9 | 4.4 | 9.5
O=C(Cn1c(=O)c2cccn2c2ccccc21)Nc1ccc(F)cc1F | 1.0 | -0.9 | 114.3 | -0.6 | -10.3
Cc1ccc(-c2nnn(CC(=O)N(Cc3cccs3)C(C(=O)NC3CCCC3)c3ccncc3)n2)cc1 (stereo not given) | 44.6* | 3.4 | 102.8 | 1.3 | 12.6
COc1ccc(/C=C/C(=O)OCC(=O)Nc2cc(S(=O)(=O)N(C)C)ccc2Cl)cc1 | 1.6 | -1.1 | 98.5 | -1.2 | -3.5
COc1ccc(C(=O)/C(=C/O)N=Nc2ccc(F)cc2)cc1 | -11.8 | 1.5 | -4.7* | 3.3 | -8.7
CN(C)CCCNS(=O)(=O)c1ccc(Cl)s1 | -2.2 | -0.7 | 98.1 | -7.0 | -5.0
O=C(O)CCNc1nc(-c2ccccc2)nc2ccccc12 | 9.2 | -2.6 | 103.5 | 20.6 | -10.4
O=C(CCN1C(=O)/C(=C/c2ccccc2)SC1=S)NNC(=O)c1cccnc1 | -15.9 | 3.6 | . | -0.7 | 1.5
O=C(CNC(=O)c1ccc(S(=O)(=O)N2CCCC2)cc1)N/N=C/c1ccco1 | -3.7 | -0.7 | 84.9 | 0.6 | 6.6
Cc1cccn2c(=O)c3cc(C(=O)NCCc4ccccc4)c(=N)n(CCCn4ccnc4)c3nc12 | -5.1 | -1.5 | 105.3 | 64.2* | 4.1
CCN(CC(=O)Nc1ccc(S(=O)(=O)N2CCCCC2)cc1)Cc1ccccc1 | -0.4 | -2.3 | 60.8 | -5.0 | 4.4
COc1ccc(CCN2CC(C(=O)N3CCN(C(C)=O)CC3)CCC2=O)cc1 (stereo not given) | 1.4 | 2.3 | 101.8 | -0.9 | -7.2
O=C(Nc1ccc([N+](=O)[O-])cc1Cl)c1cc(Cl)ccc1O | 13.6 | 4.5 | 93.1 | 72.3* | 35.1
COc1ccc(N(CC(=O)Nc2ccc(F)c(Cl)c2)S(=O)(=O)c2c(C)noc2C)cc1 | -4.0 | -2.2 | 6.0* | 1.9 | -14.3
COCCNC(=O)/C(C#N)=C/c1ccc(OCc2ccccc2)cc1 | -21.3 | -1.2 | 101.1 | 4.1 | -4.1
O=C(CSc1nnc(SCc2ccccc2)s1)N/N=C/C=C\c1ccco1 | 12.9 | 2.6 | 103.0 | 28.3 | 81.5*
N#Cc1cn(-c2ccccc2)nc1-c1ccccc1 | 45.4* | -1.1 | 100.9 | 0.6 | 19.6
COC(=O)c1cn(Cc2ccccn2)c(=O)c2ccccc12 | 0.2 | 1.7 | 104.3 | 0.9 | -8.7
SMILES | SUMO1 PPI mod | STEP block | Pemphigus Ab inh | LMPTP block | Scp1 inh
Cc1c(-c2ccccc2)c(-c2ccc(OCCN(C)C)cc2)n2ccccc12 | -42.4 | -1.9 | 95.6 | 80.2* | -4.7
CC(C)(C)NS(=O)(=O)c1ccc(CCC(=O)Nc2ccc3c(c2)OCCO3)cc1 | -6.3 | 2.3 | 96.6 | 0.2 | -8.2
CC(C)C(=O)Nc1ccc(C(=O)N/N=C/C2CC3C=CC2C3)cc1 (stereo not given) | 39.8* | 1.1 | 84.4 | -1.0 | -3.2
Cc1ccc(CNC(=O)c2c(-c3ccccc3Cl)noc2C)cc1 | 4.5 | -0.8 | 111.4 | 0.0 | 8.3
CCn1cc(C(=O)O)c(=O)c2cnc(N3CCN(C(=S)NC(=O)c4ccc(F)c(F)c4)CC3)nc21 | 19.1 | 3.9 | . | 43.4 | 18.8
CCN(Cc1ccccc1)C1CCN(Cc2ccc(SC)cc2)CC1 | 18.8 | 14.8 | 105.0 | -3.5 | -11.2
COc1ccc(CCn2c(C)c(C(C)=O)c3cc(OC(=O)c4ccco4)ccc32)cc1OC | 6.5 | 0.6 | 110.6 | 0.6 | -12.9
COc1ccc(CN(CCN(C)C)Cc2ccccc2)c(OC)c1 | -0.6 | -0.3 | 78.3* | -4.5 | -4.3
CC(=O)c1ccc(NC(=O)c2ccc(N3C(=O)c4cccnc4C3=O)cc2)cc1 | 41.2* | 1.9 | 104.6 | 3.2 | 7.0
O=C(OCCNc1nc(-c2ccccc2)nc2ccccc12)c1cccnc1 | 2.5 | -0.1 | 82.6 | 61.7* | 1.0
Cc1c(C(=O)OC2CCCC2)[nH]c2c1C(=O)CC(c1ccco1)C2 (stereo not given) | 19.2 | -1.3 | 109.8 | 37.4 | 33.6
COc1ccc(Cl)cc1Nc1nnc(-c2ccncc2)s1 | 95.8* | 83.4* | 113.5 | 0.0 | 90.3*
COc1ccc(C(CNC(=O)c2ccc(OC)c(S(=O)(=O)N3CCCC3)c2)N2CCCC2)cc1 (stereo not given) | -1.8 | -2.9 | 423.6 | 0.6 | -2.2
Nc1nc(-c2cc(O)ccc2[N+](=O)[O-])cc(-c2ccccc2)c1[N+](=O)[O-] | 49.6* | 3.0 | 115.0 | 41.3 | 18.0
CCOC(=O)c1sc2nc3c(SCCC#N)cc(C(=O)c4cc(F)ccc4O)cn3c(=O)c2c1C | 9.4 | 4.5 | 101.7 | -0.1 | -27.1
O=[N+]([O-])c1ccc2[nH]c(O)c(N=NC3CCS(=O)(=O)C3)c2c1 (stereo not given) | 0.0 | -1.7 | 84.9* | 0.5 | -2.0
CN1CCN(CC(=O)NN(Cc2ccccc2)c2ccccc2)CC1 | 1.7 | 0.6 | 76.6* | -5.8 | 2.7
COc1cc(/C=C2\SC(=S)N(NS(=O)(=O)c3ccccc3)C2=O)ccc1O | -22.0 | 0.4 | 92.3 | 0.3 | 60.2*
O=C1NC(=O)/C(=C/c2cccc3ccccc23)S1 | -13.3 | -5.4 | 115.7 | -10.5 | 6.0
O=C(Cc1cccs1)Nc1ccc(NC(=O)c2ccco2)cc1 | -3.8 | -4.4 | -21.0* | -1.0 | 2.3
Cc1nc(NC(=O)c2ccccc2)sc1-c1csc(Nc2ccc(C(=O)O)cc2)n1 | 91.8* | 0.7 | 102.4 | 42.8 | 80.5*
Nc1cc2[nH]c(=O)c3ccccc3c2cc1[N+](=O)[O-] | 50.2* | 1.2 | 88.9 | 2.7 | -5.3
CCC(CC)C1=NN2C(=N)/C(=C\c3cc(C)n(-c4cccc(C)c4)c3C)C(=O)N=C2S1 | -9.0 | 2.1 | 71.6* | 2.8 | -7.6
CCCS(=O)(=O)NC(=O)C1(C)CCCN(C(=O)c2ccc(C(F)(F)F)nc2C)C1 (stereo not given) | 0.2 | 0.7 | . | -2.0 | .
CCN(CC)c1ccc(C(NC(C)=O)NC(C)=O)cc1 | -3.9 | 0.4 | 94.6 | -1.4 | -4.8

Compound activity from PubChem.
